The source made the active and inactive calls. No cut-off for these calls is given here.
Experiments:
SN12C = assay: Cytotoxicity against human SN12C cells after 48 hrs by sulforhodamine B assay; format: functional
How it was run: (§1)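 NCI 60-cell-line panel screen of human tumor lines: a one-dose pre-test, then the main test over a 5-log range (10^-4–10^-8 M). GI50, TGI and LC50 are reported as log molar concentrations for 50% net growth inhibition, total growth inhibition and 50% net cell death. Mean graph midpoints are also calculated.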

MCF7 [1] = assay: Cell cycle arrest in human MCF7 cells assessed as accumulation at G1 phase at 5 uM after 24 hrs using propidium iodide staining by flow cytometry relative to control; format: functional
How it was run: (§2)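 MCF-7 cells were seeded at 5×10^5 per 60 mm dish and grown 24 h. They were then exposed to 5 uM compound for a further 24 h, with untreated control cells alongside. Cells were trypsinised, fixed in ice-cold 70% ethanol (4 °C, 30 min), treated with 1 mg/ml RNase A (37 °C, 30 min) and stained with propidium iodide/citrate/Triton solution. DNA content was read by flow cytometry on 20,000 events.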

MCF7 [2] = assay: Reduction of cyclin B expression in human MCF7 cells at 5 uM after 24 hrs by Western blotting; format: functional, cell-based
How it was run: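 MCF-7 cells, kept in DMEM with 10% fetal calf serum at 37 °C under 5% CO2, treated 24 h. Lysis in ice-cold RIPA with protease inhibitors; Bradford quantitation; 30 µg protein per lane on 12% SDS-PAGE, then PVDF. Primary antibodies (1:500) at 4 °C overnight; HRP secondary (1:2000); chemiluminescence detection; β-actin loading control.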

SK-MEL-28 = assay: Cytotoxicity against human SK-MEL-28 cells after 48 hrs by sulforhodamine B assay; format: functional; conditions: SK-MEL-28, 48 h
How it was run: (§3)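 Run by the NCI 60-cell-line screen. A one-dose pre-test was done first, followed by the main test over a 5-log dose range (10^-4 to 10^-8 M). Results are reported as log molar GI50 (50% net growth inhibition), TGI (total growth inhibition) and LC50 (50% net cell death), with mean-graph midpoints across all lines.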

MOLT-4 = assay: Cytotoxicity against human MOLT4 cells after 48 hrs by sulforhodamine B assay; format: functional; conditions: MOLT-4, 48 h; how it was run: as §3
[3] = Cytotoxicity against human Hs 578T cells after 48 hrs by sulforhodamine B assay; format: functional; how it was run: as §3
UACC-62 = assay: Cytotoxicity against human UACC62 cells after 48 hrs by sulforhodamine B assay; format: functional; conditions: UACC-62, 48 h; how it was run: as §1
IGROV-1 = assay: Cytotoxicity against human IGROV1 cells after 48 hrs by sulforhodamine B assay; format: functional; conditions: IGROV-1, 48 h; how it was run: as §3
DU-145 = assay: Cytotoxicity against human DU145 cells after 48 hrs by sulforhodamine B assay; format: functional; conditions: DU-145, 48 h; how it was run: as §3
LOX IMVI = assay: Cytotoxicity against human LOXIMVI cells after 48 hrs by sulforhodamine B assay; format: functional; how it was run: as §3
T47D = assay: Cytotoxicity against human T47D cells after 48 hrs by sulforhodamine B assay; format: functional; how it was run: as §1
SW-620 = assay: Cytotoxicity against human SW620 cells after 48 hrs by sulforhodamine B assay; format: functional; conditions: SW-620, 48 h; how it was run: as §1
K562 = assay: Cytotoxicity against human K562 cells after 48 hrs by sulforhodamine B assay; format: functional; conditions: K562, 48 h; how it was run: as §3
TK-10 = assay: Cytotoxicity against human TK10 cells after 48 hrs by sulforhodamine B assay; format: functional; conditions: TK-10, 48 h; how it was run: as §1
MCF7 [4] = assay: Cytotoxicity against human MCF7 cells after 48 hrs by sulforhodamine B assay; format: functional; conditions: MCF7, 48 h
How it was run: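 Cells were grown in RPMI 1640 with 10% FBS and 2 mM L-glutamine, plated at densities set by doubling time, and pre-incubated 24 h at 37 °C, 5% CO2. Drugs were tested at 0.1, 1, 10 and 100 µM in triplicate wells for 48 h continuous exposure. Cells were fixed with 10% TCA (final) and stained with 0.4% SRB. A540 was read against a 690 nm reference, and percent growth was calculated relative to control. Experiments were repeated three times.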

KM12 = assay: Cytotoxicity against human KM12 cells after 48 hrs by sulforhodamine B assay; format: functional; conditions: KM12, 48 h; how it was run: as §3
CCRF-CEM = assay: Cytotoxicity against human CCRF-CEM cells after 48 hrs by sulforhodamine B assay; format: functional; how it was run: as §3
OVCAR-3 = assay: Cytotoxicity against human OVCAR3 cells after 48 hrs by sulforhodamine B assay; format: functional; conditions: OVCAR-3, 48 h; how it was run: as §3
ACHN = assay: Cytotoxicity against human ACHN cells after 48 hrs by sulforhodamine B assay; format: functional; how it was run: as §3
HCC 2998 = assay: Cytotoxicity against human HCC2998 cells after 48 hrs by sulforhodamine B assay; format: functional; conditions: HCC 2998, 48 h; how it was run: as §3
MCF7 [5] = assay: Cell cycle arrest in human MCF7 cells assessed as accumulation at G0 phase at 5 uM after 24 hrs using propidium iodide staining by flow cytometry relative to control; format: functional; how it was run: as §2
NCI-H460 = assay: Cytotoxicity against human NCI-H460 cells after 48 hrs by sulforhodamine B assay; format: functional; conditions: NCI-H460, 48 h; how it was run: as §3
A498 = assay: Cytotoxicity against human A498 cells after 48 hrs by sulforhodamine B assay; format: functional; conditions: A498, 48 h; how it was run: as §3
NCI-H23 = assay: Cytotoxicity against human NCI-H23 cells after 48 hrs by sulforhodamine B assay; format: functional; conditions: NCI-H23, 48 h; how it was run: as §3
UO-31 = assay: Cytotoxicity against human UO31 cells after 48 hrs by sulforhodamine B assay; format: functional; conditions: UO-31, 48 h; how it was run: as §1
[6] = Cytotoxicity against human […] cells after 48 hrs by sulforhodamine B assay; format: functional; how it was run: as §3
[7] = read-out: pLC50 (the source's name) (converted)

For `COc1cc(C2NC(=O)c3ccccc3N2)ccc1OCCCCCOc1c(OC)cc(C2=NOC(c3cc(OC)c(OC)c(OC)c3)C2)cc1OC` (configuration not stated), the GI50 (SN12C) was 25.1 µM, the CC50 (SN12C; [7]) was over 100 µM and the TGI (SN12C; read-out: pTGI) was over 100 µM. The Activity (MCF7 [1]) was 32.15%, the Activity (MCF7 [2]) was “Active” and the GI50 (SK-MEL-28) was 5.25 µM. For the same compound, the CC50 (SK-MEL-28; [7]) was over 100 µM, the TGI (SK-MEL-28; read-out: pTGI) was over 100 µM and the GI50 (MOLT-4) was 479 nM. The CC50 (MOLT-4; [7]) was over 100 µM, the TGI (MOLT-4; read-out: pTGI) was over 100 µM and the GI50 [3] was 16.6 µM. The CC50 [3, 7] was over 100 µM, the TGI ([3]; read-out: pTGI) was over 100 µM and the GI50 (UACC-62) was 257 nM. The CC50 (UACC-62; [7]) was over 100 µM, the TGI (UACC-62; read-out: pTGI) was over 100 µM and the GI50 (IGROV-1) was 1120 nM. The CC50 (IGROV-1; [7]) was over 100 µM, the TGI (IGROV-1; read-out: pTGI (converted)) was 50.1 µM and the GI50 (DU-145) was 22.4 µM. It also gave a CC50 (DU-145; [7]) of over 100 µM, a TGI (DU-145; read-out: pTGI) of over 100 µM and a GI50 (LOX IMVI) of 14.1 µM. For the same compound, the CC50 (LOX IMVI; [7]) was over 100 µM, the TGI (LOX IMVI; read-out: pTGI) was over 100 µM and the GI50 (T47D) was 191 nM. It also gave a CC50 (T47D; [7]) of over 100 µM, a TGI (T47D; read-out: pTGI) of over 100 µM and a GI50 (SW-620) of 10.2 µM. The CC50 (SW-620; [7]) was over 100 µM, the TGI (SW-620; read-out: pTGI) was over 100 µM and the GI50 (K562) was 501 nM. It also gave a CC50 (K562; [7]) of over 100 µM, a TGI (K562; read-out: pTGI) of over 100 µM and a GI50 (TK-10) of over 100 µM. The CC50 (TK-10; [7]) was over 100 µM, the TGI (TK-10; read-out: pTGI) was over 100 µM and the GI50 (MCF7 [4]) was 282 nM. The CC50 (MCF7 [4]; [7]) was over 100 µM, the TGI (MCF7 [4]; read-out: pTGI) was over 100 µM and the GI50 (KM12) was 5.5 µM. The CC50 (KM12; [7]) was over 100 µM, the TGI (KM12; read-out: pTGI) was over 100 µM and the GI50 (CCRF-CEM) was 631 nM. For the same compound, the CC50 (CCRF-CEM; [7]) was over 100 µM, the TGI (CCRF-CEM; read-out: pTGI) was over 100 µM and the GI50 (OVCAR-3) was 12.9 µM. It also gave a CC50 (OVCAR-3; [7]) of over 100 µM, a TGI (OVCAR-3; read-out: pTGI (converted)) of 63.1 µM and a GI50 (ACHN) of 324 nM. The CC50 (ACHN; [7]) was over 100 µM, the TGI (ACHN; read-out: pTGI) was over 100 µM and the GI50 (HCC 2998) was 19.1 µM. The CC50 (HCC 2998; [7]) was over 100 µM, the TGI (HCC 2998; read-out: pTGI (converted)) was 52.5 µM and the Activity (MCF7 [5]) was 1.57%. The GI50 (NCI-H460) was 13.5 µM, the CC50 (NCI-H460; [7]) was over 100 µM and the TGI (NCI-H460; read-out: pTGI (converted)) was 60.3 µM. For the same compound, the GI50 (A498) was 19.5 µM, the CC50 (A498; [7]) was over 100 µM and the TGI (A498; read-out: pTGI) was over 100 µM. The GI50 (NCI-H23) was 603 nM, the CC50 (NCI-H23; [7]) was over 100 µM and the TGI (NCI-H23; read-out: pTGI) was over 100 µM. For the same compound, the GI50 (UO-31) was 10.7 µM, the CC50 (UO-31; [7]) was over 100 µM and the TGI (UO-31; read-out: pTGI) was over 100 µM. For the same compound, the GI50 [6] was 85.1 nM, the CC50 [6, 7] was over 100 µM and the TGI ([6]; read-out: pTGI (converted)) was 2290 nM.

Reference: ChEMBL document CHEMBL1667760, “Synthesis and biological evaluation of 3,5-diaryl isoxazoline/isoxazole linked 2,3-dihydroquinazolinone hybrids as anticancer agents” (2011)
